Among the data in ChEMBL document CHEMBL1782031, “Urea/thiourea derivatives of quinazolinone-lysine conjugates: synthesis and structure-activity relationships of a new series of antimicrobials” (2011) are zone of inhibition values, retold here.

Holding throughout (type): functional
Holding throughout (settings): read-out: DIZ

The subject of one assay is Escherichia coli. The assay can be described thus: Antibacterial activity against Escherichia coli at 10 ug/disc after 24 hrs by disc diffusion method. An outline of the steps:
(§1)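 Disc diffusion assay. Discs were held at 4 °C for 2 h so the compounds could diffuse, then incubated at 28 °C. Inhibition zone diameters were measured in mm after 24 h. Each compound was tested in triplicate.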
A general note: Agar diffusion results depend on both activity and mobility in agar.

The test system of a further assay is Xanthomonas oryzae. In words: Antibacterial activity against Xanthomonas oryzae at 10 ug/disc after 24 hrs by disc diffusion method.
The next assay deals with Pseudomonas fluorescens. In words: Antibacterial activity against Pseudomonas fluorescens at 10 ug/disc after 24 hrs by disc diffusion method. Put shortly:
as §1

The nature of assay [1]: Antibacterial activity against Xanthomonas campestris pvs. at 10 ug/disc after 24 hrs by disc diffusion method. Put shortly: as §1
The subject of another assay is Bacillus subtilis. In words: Antibacterial activity against Bacillus subtilis at 10 ug/disc after 24 hrs by disc diffusion method. An outline of the steps:
as §1

For the compound `COc1ccc(NC(=O)NCCCC[C@H](NC(=O)CCCc2nc3ccccc3c(=O)[nH]2)C(=O)O)cc1`, the zone of inhibition at 10 µg/disc with Escherichia coli amounted to 24 mm; with Xanthomonas oryzae, 26 mm; in the assay on Pseudomonas fluorescens, 23 mm; in assay [1] it was 25 mm; in the assay on Bacillus subtilis it was 22 mm.

Consider `NCCCC[C@H](NC(=O)CCCc1nc2ccccc2c(=O)[nH]1)C(=O)O`, for which the zone of inhibition at 10 µg/disc with Escherichia coli was 10 mm; in the assay with Xanthomonas oryzae it was 12 mm; in the assay with Pseudomonas fluorescens it was 12 mm; in assay [1], 13 mm; in the assay on Bacillus subtilis, 14 mm.

For `O=C(CCc1nc2ccccc2c(=O)[nH]1)N[C@@H](CCCCNC(=S)Nc1cccc(F)c1)C(=O)O`, the zone of inhibition at 10 µg/disc with Escherichia coli was determined as 38 mm; in the assay with Xanthomonas oryzae, 36 mm; in the assay with Pseudomonas fluorescens, 34 mm; in assay [1], 36 mm; in the assay with Bacillus subtilis, 36 mm.

As for `COC(=O)[C@H](CCCCNS(C)(=O)=O)NC(=O)CCCc1nc2ccccc2c(=O)[nH]1`, the zone of inhibition at 10 µg/disc in the assay with Escherichia coli was found to be 9 mm; with Xanthomonas oryzae it was 11 mm; in the assay with Pseudomonas fluorescens, 11 mm; in assay [1], 12 mm; with Bacillus subtilis, 11 mm.

In the case of `COC(=O)[C@H](CCCCNC(=S)Nc1ccc(F)cc1C)NC(=O)CCc1nc2ccccc2c(=O)[nH]1`, the zone of inhibition at 10 µg/disc in the assay on Escherichia coli was found to be 32 mm; in the assay on Xanthomonas oryzae, 34 mm; with Pseudomonas fluorescens it was 34 mm; in assay [1], 33 mm; in the assay on Bacillus subtilis, 33 mm.

Regarding `COC(=O)[C@H](CCCCNC(C)=O)NC(=O)CCc1nc2ccccc2c(=O)[nH]1`, the zone of inhibition at 10 µg/disc with Escherichia coli came to 10 mm; with Xanthomonas oryzae, 12 mm; in the assay with Pseudomonas fluorescens it was 12 mm; in assay [1], 11 mm; in the assay on Bacillus subtilis, 9 mm.

In the case of `COC(=O)[C@H](CCCCNC(=S)Nc1ccccc1C)NC(=O)CCc1nc2ccccc2c(=O)[nH]1`, the zone of inhibition at 10 µg/disc worked out at 22 mm with Escherichia coli; 26 mm in the assay with Xanthomonas oryzae; 24 mm in the assay with Pseudomonas fluorescens; 27 mm in assay [1]; 23 mm in the assay with Bacillus subtilis.

With `Cc1ccccc1NC(=S)NCCCC[C@H](NC(=O)CCc1nc2ccccc2c(=O)[nH]1)C(=O)O`, the zone of inhibition at 10 µg/disc worked out at 23 mm in the assay with Escherichia coli; 28 mm in the assay with Xanthomonas oryzae; 25 mm with Pseudomonas fluorescens; 28 mm in assay [1]; 23 mm in the assay on Bacillus subtilis.

Regarding `COC(=O)[C@H](CCCCNC(=O)OC(C)(C)C)NC(=O)CCCc1nc2ccccc2c(=O)[nH]1`, the zone of inhibition at 10 µg/disc in the assay on Escherichia coli was 8 mm; in the assay on Xanthomonas oryzae, 9 mm; with Pseudomonas fluorescens, 8 mm; in assay [1], 7 mm; in the assay on Bacillus subtilis, 6 mm.

`NCCCC[C@H](NC(=O)CCc1nc2ccccc2c(=O)[nH]1)C(=O)O`: the zone of inhibition at 10 µg/disc worked out at 9 mm in the assay with Escherichia coli; 9 mm with Xanthomonas oryzae; 10 mm in the assay on Pseudomonas fluorescens; 10 mm in assay [1]; 8 mm in the assay on Bacillus subtilis.

Regarding `O=C(CCc1nc2ccccc2c(=O)[nH]1)N[C@@H](CCCCNC(=O)Nc1cccc(F)c1)C(=O)O`, the zone of inhibition at 10 µg/disc in the assay on Escherichia coli worked out at 35 mm; with Xanthomonas oryzae it was 34 mm; with Pseudomonas fluorescens, 34 mm; in assay [1], 33 mm; in the assay with Bacillus subtilis, 35 mm.

As to `COC(=O)[C@H](CCCCNC(=O)Nc1cccc(F)c1)NC(=O)CCCc1nc2ccccc2c(=O)[nH]1`, the zone of inhibition at 10 µg/disc stood at 35 mm in the assay on Escherichia coli; 35 mm in the assay with Xanthomonas oryzae; 34 mm with Pseudomonas fluorescens; 36 mm in assay [1]; 36 mm with Bacillus subtilis.

As to `CC(C)(C)OC(=O)NCCCC[C@H](NC(=O)CCCc1nc2ccccc2c(=O)[nH]1)C(=O)O`, the zone of inhibition at 10 µg/disc in the assay on Escherichia coli was found to be 10 mm; in the assay with Xanthomonas oryzae it was 11 mm; in the assay on Pseudomonas fluorescens it was 11 mm; in assay [1] it was 12 mm; with Bacillus subtilis it was 9 mm.
